Measurements gathered from unrelated publications.
Protocols differ between the studies behind these lines.
Target: Serine/threonine-protein kinase tousled-like 2 (TLK2, Homo sapiens, UniProt Q86UE8)

| Compound | read-out | mode | method | concentration | endpoint | value |
| --- | --- | --- | --- | --- | --- | --- |
| CC(C)(C)c1nc2c(s1)c1nc(N)ncc1c1ccc(NS(=O)(=O)c3c(F)cccc3F)c(F)c12 | enzyme activity | inhibitor | radiometric | 1 µM | remaining activity | 109% |
| CN1CC(Oc2cnc(C#N)cc2-c2ccn3nc(NC(=O)C4CC4)cc3c2)C1 | enzyme activity | inhibitor |  | 1 µM | inhibition | 1% |
| C[C@@H](c1cccc(C#N)c1)n1cc(Cl)cc(C(N)=O)c1=N | cell-free assay |  | competition with immobilised ligand | 1 µM | remaining binding | 100% |
| c1ccc(CNc2nc(N3CCOc4ccccc43)nc3c2CCCC3)cc1 | target engagement in cells | inhibitor | chemoproteomics | 20 mM | inhibition | -6.8% |
| Oc1cccc(-c2nc(N3CCOCC3)c3oc4ncccc4c3n2)c1 | cell-free assay |  |  | 0.5 µM | remaining signal | 102% |
| O=C(NC[C@@H]1[C@H]2CN(C(=O)OCc3cc(C(F)(F)F)cc(C(F)(F)F)c3)C[C@@H]12)c1ccc2[nH]nnc2c1 | cell-free assay |  | competition with immobilised ligand | 1 µM | remaining binding | 90% |
| Cc1cnc(NC2CCOCC2)nc1-n1cnc(C(=O)NC(CN)c2cc(F)cc(Cl)c2)c1 (centres unmarked) | enzyme activity | inhibitor | radiometric | 1 µM | remaining activity | 100% |
| O=C1Nc2ccc(Cl)cc2C1=Cc1cc(Cl)c(O)c(Cl)c1 | cell-free assay |  |  | 0.5 µM | remaining signal | 105% |
| Cc1sc(C(=O)NC2COC2)cc1-n1cc(NC(=O)Nc2c(F)cccc2Cl)cn1 | enzyme activity | inhibitor |  | 10 µM | remaining activity | 97.2% |
| CC(C)(O)[C@H]1CC[C@H](Nc2ccc3ncc(-c4cccc(C(F)(F)F)c4)n3n2)CC1 | enzyme activity | inhibitor |  | 1 µM | remaining activity | 103% |
| CCN(CC)c1ccc(C2=NNC(=O)CC2C)cc1[N+](=O)[O-] (centres unmarked) | enzyme activity | inhibitor |  | 10 µM | remaining activity | 82% |
| C[C@H](c1ccc(F)cc1)N(Cc1cccc(C(=O)O)c1)C(=O)c1cnc2ccccc2c1 | cell-free assay |  | competition with immobilised ligand | 1 µM | remaining binding | 97% |
| O=C(Nc1cnn(-c2csc(C(=O)NC3COC3)c2)c1)Nc1c(F)cccc1Cl | enzyme activity | inhibitor |  | 5 µM | remaining activity | 109% |
| COc1cc2c(N3CCN(C(=O)Nc4ccc(OC(C)C)cc4)CC3)ncnc2cc1OCCCN1CCCCC1 | cell-free assay |  |  | 0.5 µM | remaining signal | 96.2% |
| CCCOc1ccc([C@H]2[C@H](C(=O)O)[C@@H](c3ccc4c(c3)OCO4)CN2CC(=O)Nc2c(CC)cccc2CC)cc1 | cell-free assay |  | competition with immobilised ligand | 1 µM | remaining binding | 94% |
| CCCCNc1ncc2c(-c3ccc(F)cc3)nn(C[C@H]3CC[C@H](N)CC3)c2n1 | target engagement in cells | inhibitor | chemoproteomics | 20 mM | inhibition | -20.7% |
| COc1ccc2cc(OCC3(C(=O)O)CN(C(=O)c4ccc(F)cc4)C3)ccc2c1 | cell-free assay |  | competition with immobilised ligand | 1 µM | remaining binding | 100% |
| Cc1ccc(Nc2nccc(N(C)c3ccc4c(C)n(C)nc4c3)n2)cc1S(N)(=O)=O | cell-free assay | inhibitor |  | 0.5 µM | remaining signal | 85.6% |
| CCCCN(CCCC)C(=O)CN1C[C@@H](c2cc(OC)c3c(c2)OCO3)[C@H](C(=O)O)[C@H]1CC(C)(C)CCC | cell-free assay |  | competition with immobilised ligand | 1 µM | remaining binding | 100% |
| CNC(=O)c1cc(Oc2ccc(NC(=O)Nc3ccc(Cl)c(C(F)(F)F)c3)cc2)ccn1 | enzyme activity | inhibitor |  | 10 µM | inhibition | -1% |
